Consider 23 compounds from ChEMBL document CHEMBL4699659, “Discovery of 4-amino-1H-pyrazolo[3,4-d]pyrimidin derivatives as novel discoidin domain receptor 1 (DDR1) inhibitors” (Bioorg Med Chem, 2021).

Experiment [1] addresses Epithelial discoidin domain-containing receptor 1 (Homo sapiens, UniProt Q08345). As to the kind of experiment: Inhibition of DDR1 (unknown origin) using fluorescein-poly GAT as substrate measured after 1 hr by LANCE ULTRA kinase assay. Background: TR-FRET usually uses a lanthanide donor and a delayed reading to cut background.
The test system of experiment [2] is HCT-116. As to the kind of experiment: Antiproliferative activity against human HCT-116 cells overexpressing DDR1 assessed as inhibition of cell proliferation at 10 uM measured after 72 hrs by MTT assay relative to control. The class given is functional. A digest of the protocol: (§1)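 Adherent cells seeded at 3000–4000 per well, then given compound at 10 μM in 100 μL medium on day two. After 72 h, MTT added for a further 4–5 h and absorbance read at 570 nm. Percent growth inhibition taken from sample absorbance as a ratio to untreated control.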

The test system of experiment [3] is MDA-MB-231. As to the kind of experiment: Antiproliferative activity against human MDA-MB-231 cells overexpressing DDR1 assessed as inhibition of cell proliferation at 10 uM measured after 72 hrs by MTT assay relative to control. The class given is functional. A digest of the protocol:
as §1
A general note: Formazan colour is commonly taken as a measure of viable cells.

For experiment [4], the system named is HCT-116. The experiment is described as follows: Antiproliferative activity against human HCT-116 cells overexpressing DDR1 assessed as inhibition of cell proliferation measured after 72 hrs by MTT assay. The class given is functional, cell-based. The conditions noted are these: HCT-116, 72 h. A digest of the protocol:
(§2)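 Adherent cells seeded at 3000–4000 per well and dosed the next day with a dilution series in 100 μL medium. Exposure 72 h, then MTT incubation 4–5 h and absorbance read at 570 nm. Inhibition expressed as sample/control absorbance ratio; IC50 determined only for compounds giving […] inhibition at 10 μM.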

The subject of experiment [5] is MDA-MB-231. As to the kind of experiment: Antiproliferative activity against human MDA-MB-231 cells overexpressing DDR1 assessed as inhibition of cell proliferation measured after 72 hrs by MTT assay. The format is functional, cell-based. To be noted: MDA-MB-231, 72 h. The method in brief: as §2

As a reminder, the IC50 is the concentration at which inhibition is half-maximal. The inhibition is the share of the control response that was lost under treatment.

Epithelial discoidin domain-containing receptor 1, sequence (Q08345 whole entry, the tested form may be a part): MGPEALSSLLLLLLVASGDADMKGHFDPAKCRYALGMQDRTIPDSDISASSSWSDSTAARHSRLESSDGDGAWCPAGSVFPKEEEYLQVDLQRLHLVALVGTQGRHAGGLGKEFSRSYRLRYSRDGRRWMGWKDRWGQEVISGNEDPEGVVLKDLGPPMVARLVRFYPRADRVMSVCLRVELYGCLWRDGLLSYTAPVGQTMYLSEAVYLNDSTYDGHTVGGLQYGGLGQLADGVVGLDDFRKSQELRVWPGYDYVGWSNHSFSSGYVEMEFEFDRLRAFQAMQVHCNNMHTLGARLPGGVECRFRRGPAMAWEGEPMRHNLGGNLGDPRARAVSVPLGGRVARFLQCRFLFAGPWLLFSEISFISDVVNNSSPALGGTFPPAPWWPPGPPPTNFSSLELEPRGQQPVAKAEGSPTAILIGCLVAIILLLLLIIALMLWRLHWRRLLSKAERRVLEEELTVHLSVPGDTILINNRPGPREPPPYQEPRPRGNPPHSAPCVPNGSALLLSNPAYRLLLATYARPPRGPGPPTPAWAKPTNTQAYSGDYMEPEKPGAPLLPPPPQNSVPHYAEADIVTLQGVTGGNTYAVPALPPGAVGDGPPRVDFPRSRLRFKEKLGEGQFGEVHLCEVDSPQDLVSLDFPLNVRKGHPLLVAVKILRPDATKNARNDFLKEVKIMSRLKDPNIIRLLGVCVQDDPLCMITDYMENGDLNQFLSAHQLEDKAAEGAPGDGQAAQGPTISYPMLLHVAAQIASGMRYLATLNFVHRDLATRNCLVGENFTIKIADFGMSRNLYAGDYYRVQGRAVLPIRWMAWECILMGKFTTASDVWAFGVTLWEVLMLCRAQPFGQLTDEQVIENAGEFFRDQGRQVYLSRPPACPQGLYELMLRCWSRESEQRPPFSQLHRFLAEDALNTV

The compound `Cc1ccc(NC(=O)c2ccc(CN3CCOCC3)c(Cl)c2)cc1Oc1ccc(-c2n[nH]c3ncnc(N)c23)cc1` had an IC50 in experiment [1] of 2.17 µM. The inhibition at 10 µM in experiment [2] stood at 58.3%; in experiment [3], 96.5%.
With `Cc1ccc(NC(=O)c2ccc(CN3CCOCC3)c(C(F)(F)F)c2)cc1Oc1ccc(-c2n[nH]c3ncnc(N)c23)cc1`, the IC50 in experiment [1] was 0.416 µM; in experiment [4], over 10 µM. In addition, the inhibition at 10 µM worked out at 20.5% in experiment [2] and 71.3% in experiment [3].
The corresponding values for `Cc1ccc(NC(=O)c2cccc(CN3CCN(C)CC3)c2)cc1Oc1ccc(-c2n[nH]c3ncnc(N)c23)cc1` are 1.21 µM, 4.47 µM, 99.8% and 99.3%.
As for `Cc1ccc(NC(=O)c2ccc(CN3CCN(C)CC3)c(C(F)(F)F)c2)cc1Oc1ccc(-c2n[nH]c3ncnc(N)c23)cc1`, the IC50 was determined as 0.044 µM in experiment [1], 4 µM in experiment [4] and 3.36 µM in experiment [5]. Moreover, the values for the inhibition at 10 µM in experiment [2] and in experiment [3] were 100% and 97.9%, respectively.
For `Cc1ccc(NC(=O)c2ccc(CN3CCN(C)CC3)c(F)c2)cc1Oc1ccc(-c2n[nH]c3ncnc(N)c23)cc1`, the figures for the inhibition at 10 µM in experiment [2] and in experiment [3] were 73.2% and 92.1%, respectively.
With `Cc1ccc(NC(=O)c2ccc(CN3CCC(C)CC3)cc2)cc1Oc1ccc(-c2n[nH]c3ncnc(N)c23)cc1`, the inhibition at 10 µM is 99.9% in experiment [2] and 97.4% in experiment [3]. Besides, the figures for the IC50 in experiment [4] and in experiment [5] were 1.37 µM and 2.76 µM, respectively.
For `Cc1ccc(NC(=O)c2ccc(CN3CCC(C)CC3)c(C(F)(F)F)c2)cc1Oc1ccc(-c2n[nH]c3ncnc(N)c23)cc1`, the IC50 in experiment [1] is 2.81 µM; in experiment [5], over 10 µM. Further, the inhibition at 10 µM was 73.7% in experiment [2] and 42.1% in experiment [3].
With `Cc1ccc(NC(=O)c2ccc(CN3CCCC3)cc2)cc1Oc1ccc(-c2n[nH]c3ncnc(N)c23)cc1`, the inhibition at 10 µM came out at 100% in experiment [2] and 98.8% in experiment [3]. The concentration for half-maximal inhibition (IC50) in experiment [4] came out at 3.04 µM.
On to `Cc1ccc(NC(=O)c2ccc(CN3CCN(C)CC3)c(Cl)c2)cc1Oc1ccc(-c2n[nH]c3ncnc(N)c23)cc1`, for which the inhibition at 10 µM in experiment [2] turned out to be 99.9%; in experiment [3], 99.2%. Moreover, the IC50 in experiment [4] was 2.91 µM; in experiment [5], 3.83 µM.
As to `CCN1CCN(Cc2ccc(C(=O)Nc3ccc(C)c(Oc4ccc(-c5n[nH]c6ncnc(N)c56)cc4)c3)cc2)CC1`, the inhibition at 10 µM in experiment [2] turned out to be 33.6%; in experiment [3], 88.7%. The IC50 in experiment [4] is over 10 µM.
As to `Cc1ccc(NC(=O)c2ccc(CN3CCOCC3)c(F)c2)cc1Oc1ccc(-c2n[nH]c3ncnc(N)c23)cc1`, the IC50 is 24.4 µM in experiment [1] and over 10 µM in experiment [4]. Further, the inhibition at 10 µM in experiment [2] worked out at 11.1%; in experiment [3], 93.1%.
The corresponding values for `Cc1ccc(NC(=O)c2ccc(CN3CCCC3)c(C(F)(F)F)c2)cc1Oc1ccc(-c2n[nH]c3ncnc(N)c23)cc1` are 1.19 µM, over 10 µM, 34.9% and 98.5%.
The corresponding values for `Cc1ccc(NC(=O)c2ccc(CN3CCN(C)CC3)cc2)cc1Oc1ccc(-c2n[nH]c3ncnc(N)c23)cc1` are 2.69 µM, over 10 µM, 26.7% and 94.5%.
As for `Cc1ccc(NC(=O)c2ccc(CN3CCCCC3)cc2)cc1Oc1ccc(-c2n[nH]c3ncnc(N)c23)cc1`, the inhibition at 10 µM was 99.6% in experiment [2] and 98.7% in experiment [3]. For the same compound, the IC50 in experiment [4] stood at 2 µM; in experiment [5] it was 2.68 µM.
For the compound `Cc1ccc(NC(=O)c2ccc(CN3CCCCC3)c(C(F)(F)F)c2)cc1Oc1ccc(-c2n[nH]c3ncnc(N)c23)cc1`, the IC50 in experiment [1] is 0.975 µM; in experiment [4] it was over 10 µM; in experiment [5], over 10 µM. The inhibition at 10 µM in experiment [2] amounted to 36.9%; in experiment [3], 29.6%.
With `Cc1ccc(NC(=O)c2ccc(CN3CCN(C)CC3)c(I)c2)cc1Oc1ccc(-c2n[nH]c3ncnc(N)c23)cc1`, the IC50 in experiment [1] was 0.131 µM; in experiment [4] it was 4.51 µM; in experiment [5], 3.21 µM. Further, the inhibition at 10 µM in experiment [2] was found to be 99.7%; in experiment [3], 98.9%.
The matching figures for `CCN1CCN(Cc2ccc(C(=O)Nc3ccc(C)c(Oc4ccc(-c5n[nH]c6ncnc(N)c56)cc4)c3)cc2C(F)(F)F)CC1`: 0.07 µM, 5.48 µM, 3.85 µM, 99.7% and 99.3%.
On to `Cc1ccc(NC(=O)c2ccc(CN3CCN(C)CC3)c(Br)c2)cc1Oc1ccc(-c2n[nH]c3ncnc(N)c23)cc1`, for which the inhibition at 10 µM is 99.5% in experiment [2] and 100% in experiment [3]. For the same compound, the IC50 in experiment [4] is 6.56 µM.
Regarding `CN1CCN(Cc2ccc(C(=O)Nc3cccc(Oc4ccc(-c5n[nH]c6ncnc(N)c56)cc4)c3)cc2C(F)(F)F)CC1`, the half-inhibitory concentration (IC50) in experiment [1] turned out to be 0.044 µM; in experiment [4] it was 5.96 µM; in experiment [5] it was 4.29 µM. For the same compound, the figures for the inhibition at 10 µM in experiment [2] and in experiment [3] were 99.8% and 98.2%, respectively.
Take `Cc1ccc(NC(=O)c2ccc(CN3CCOCC3)c(Br)c2)cc1Oc1ccc(-c2n[nH]c3ncnc(N)c23)cc1`: the IC50 in experiment [1] is 2.47 µM; in experiment [4], over 10 µM. Also, the inhibition at 10 µM amounted to 35% in experiment [2] and 81.3% in experiment [3].
The compound `Cc1ccc(C(=O)Nc2ccc(CN3CCN(C)CC3)c(C(F)(F)F)c2)cc1C#Cc1cnc2ccnn2c1` registered an IC50 in experiment [1] of 0.005 µM.
Turning to `Cc1ccc(NC(=O)c2ccc(CN3CCOCC3)cc2)cc1Oc1ccc(-c2n[nH]c3ncnc(N)c23)cc1`, the values for the inhibition at 10 µM in experiment [2] and in experiment [3] were 97.2% and 99%, respectively. Further, the IC50 is 4.89 µM in experiment [4] and 3.53 µM in experiment [5].
With `Cc1cn(-c2cc(NC(=O)c3ccc(C)c(Nc4nccc(-c5cccnc5)n4)c3)cc(C(F)(F)F)c2)cn1` [NILOTINIB], the inhibition at 10 µM was found to be 88.1% in experiment [2] and 93.6% in experiment [3]. Further, the IC50 stood at 5.75 µM in experiment [4] and 7.31 µM in experiment [5].
